As usually defined, the Ki is a measure of affinity in units of concentration, obtained from inhibition or displacement. A higher Ki goes with a looser hold on the target. The term pKb denotes the negative decadic logarithm of the Kb, by convention in mol/L.

Consider six molecules from ChEMBL document CHEMBL1138195, “Highly chiral muscarinic ligands: the discovery of (2S,2'R,3'S,5'R)-1-methyl-2-(2-methyl-1,3-oxathiolan-5-yl)pyrrolidine 3-sulfoxide methyl iodide, a potent, functionally selective, M2 partial agonist” (J Med Chem, 2006).

In test [1] the target is T1, Muscarinic acetylcholine receptor M5 (Homo sapiens, UniProt P08912).
T1 sequence (P08912 whole entry): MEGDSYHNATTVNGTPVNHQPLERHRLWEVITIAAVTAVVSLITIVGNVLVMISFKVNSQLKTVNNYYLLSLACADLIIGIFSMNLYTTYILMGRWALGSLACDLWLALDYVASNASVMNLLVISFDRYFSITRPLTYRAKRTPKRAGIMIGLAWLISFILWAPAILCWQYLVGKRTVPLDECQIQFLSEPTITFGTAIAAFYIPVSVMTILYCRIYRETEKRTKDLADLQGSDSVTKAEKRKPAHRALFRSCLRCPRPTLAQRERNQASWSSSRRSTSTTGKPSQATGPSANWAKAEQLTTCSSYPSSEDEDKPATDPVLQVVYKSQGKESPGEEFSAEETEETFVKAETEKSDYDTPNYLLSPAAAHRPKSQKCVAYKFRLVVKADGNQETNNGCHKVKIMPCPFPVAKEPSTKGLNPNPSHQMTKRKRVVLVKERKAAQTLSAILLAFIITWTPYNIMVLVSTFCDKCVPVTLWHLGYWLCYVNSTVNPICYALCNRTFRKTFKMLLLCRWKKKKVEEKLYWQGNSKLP
Nature of the test: Binding affinity to cloned human muscarinic M5 receptor expressed in CHO cells. It counts as cell-based. In outline:
(§1)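 Membranes from CHO cells stably expressing human hm2, hm4 or hm5 receptors, at 70, 50 and 25 µg/mL protein respectively. 0.2 nM [3H]NMS displaced by unlabelled ligand for 120 min at room temperature, in 25 mM sodium phosphate with 5 mM MgCl2, pH 7.4. Rapid filtration, then scintillation counting. Mean of at least three experiments.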

The target of test [2] is T2, Muscarinic acetylcholine receptor M1 (Homo sapiens, UniProt P11229).
T2 sequence (P11229 whole entry): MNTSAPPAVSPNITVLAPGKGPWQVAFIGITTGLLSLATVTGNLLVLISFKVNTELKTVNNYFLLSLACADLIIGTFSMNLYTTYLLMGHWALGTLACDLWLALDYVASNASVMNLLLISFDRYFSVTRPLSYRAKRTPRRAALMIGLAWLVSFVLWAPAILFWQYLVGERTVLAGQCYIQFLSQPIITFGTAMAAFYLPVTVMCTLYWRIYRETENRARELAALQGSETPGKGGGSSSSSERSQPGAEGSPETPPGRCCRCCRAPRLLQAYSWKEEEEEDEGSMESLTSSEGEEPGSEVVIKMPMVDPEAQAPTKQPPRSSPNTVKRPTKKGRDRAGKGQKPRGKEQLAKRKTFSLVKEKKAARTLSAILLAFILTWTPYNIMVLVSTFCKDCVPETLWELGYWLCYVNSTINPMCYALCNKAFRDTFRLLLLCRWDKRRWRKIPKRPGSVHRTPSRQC
Nature of the test: Binding affinity to cloned human muscarinic M1 receptor expressed in CHO cells. The format is cell-based.

The target of test [3] is T3, Muscarinic acetylcholine receptor M2 (Homo sapiens, UniProt P08172).
T3 sequence (P08172 whole entry): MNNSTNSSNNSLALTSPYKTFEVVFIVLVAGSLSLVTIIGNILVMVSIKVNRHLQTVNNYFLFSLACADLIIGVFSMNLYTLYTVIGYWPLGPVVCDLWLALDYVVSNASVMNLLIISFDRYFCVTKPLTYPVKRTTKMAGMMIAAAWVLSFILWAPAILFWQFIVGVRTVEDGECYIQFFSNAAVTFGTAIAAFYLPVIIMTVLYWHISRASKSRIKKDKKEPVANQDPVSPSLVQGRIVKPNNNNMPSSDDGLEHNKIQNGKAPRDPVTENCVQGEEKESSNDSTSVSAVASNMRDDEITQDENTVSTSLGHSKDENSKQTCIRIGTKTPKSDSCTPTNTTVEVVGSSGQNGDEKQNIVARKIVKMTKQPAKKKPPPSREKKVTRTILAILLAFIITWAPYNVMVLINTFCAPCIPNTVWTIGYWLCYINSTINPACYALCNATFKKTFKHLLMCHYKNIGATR
As to the kind of experiment: Binding affinity to cloned human muscarinic M2 receptor expressed in CHO cells. It counts as cell-based. The method, boiled down:
as §1

The target in test [4] is Muscarinic acetylcholine receptor M3 (Homo sapiens, UniProt P20309). Nature of the test: Binding affinity to cloned human muscarinic M3 receptor expressed in CHO cells. The format is cell-based.
The target of test [5] is T4, Muscarinic acetylcholine receptor M4 (Homo sapiens, UniProt P08173).
T4 sequence (P08173 whole entry): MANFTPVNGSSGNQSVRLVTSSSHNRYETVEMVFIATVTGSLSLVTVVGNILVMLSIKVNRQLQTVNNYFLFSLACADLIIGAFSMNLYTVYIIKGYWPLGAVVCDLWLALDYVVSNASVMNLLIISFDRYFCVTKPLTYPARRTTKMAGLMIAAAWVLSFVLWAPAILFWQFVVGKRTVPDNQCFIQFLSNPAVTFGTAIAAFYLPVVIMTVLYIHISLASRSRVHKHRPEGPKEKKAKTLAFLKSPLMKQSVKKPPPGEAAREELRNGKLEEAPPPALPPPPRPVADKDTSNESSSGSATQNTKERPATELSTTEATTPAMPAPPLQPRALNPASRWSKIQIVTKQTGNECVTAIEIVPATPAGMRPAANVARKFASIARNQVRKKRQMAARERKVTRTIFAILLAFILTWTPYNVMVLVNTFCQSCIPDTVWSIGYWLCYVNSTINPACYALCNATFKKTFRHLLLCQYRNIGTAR
As to the kind of experiment: Binding affinity to cloned human muscarinic M4 receptor expressed in CHO cells. It counts as cell-based. In outline:
as §1

The target of test [6] is T5, Muscarinic acetylcholine receptor M1 (Homo sapiens) (UniProt P11229).
T5 sequence (whole entry): T2 sequence (P11229 whole entry)
Nature of the test: Agonist potency at muscarinic M1 receptor in rabbit vas deferens. As to conditions: Oryctolagus cuniculus, target entry is the homologue from another species. The format is functional, tissue-based. The method, boiled down: (§2)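 Field-stimulated (0.1 ms, 2 Hz, 10-15 V), contractions recorded isometrically after 1 h equilibration. Cumulative dose-response curves against p-Cl-McN-A-343 reference. Antagonists incubated 60 min before the repeat curve. Reported as pD2 (-log ED50) with intrinsic activity, or as pKb.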

Test [7] addresses T6, Muscarinic acetylcholine receptor M2 (Homo sapiens) (UniProt P08172).
T6 sequence (whole entry): T3 sequence (P08172 whole entry)
Nature of the test: Agonist potency at muscarinic M2 receptor in guinea pig atrium. It counts as functional, tissue-based. As to conditions: Cavia porcellus; Cardiac atrium; target entry is the homologue from another species. The method, boiled down: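 Guinea pig left atria in PSS at 30 °C, paced by square-wave pulses (1 ms, 1 Hz, 5-10 V). Inotropic force recorded isometrically after 2 h equilibration, with cumulative dose-response curves to arecaidine propargyl ester as reference. Antagonists incubated 60 min after a 30 min wash, then the curve was repeated. Values given as pD2 with intrinsic activity, or as pKb.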

Test [8] has as its target Muscarinic acetylcholine receptor M3 (Cavia porcellus) (UniProt Q8VH26). As to the kind of experiment: Agonist potency at muscarinic M3 receptor in guinea pig ileum. The format is functional, tissue-based. In outline: (§3)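 Isolated guinea pig tissue contractions, measured against arecaidine propargyl ester control curves. Agonists: cumulative dose-response curve after a 30 min wash, responses as % of the control maximum. Antagonists: 60 min incubation, then a new agonist curve. Parallel time-control tissues were run. Values expressed as pD2 (-log ED50) with intrinsic activity, or as pKb (-log Kb).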

Test [9] addresses T7, Muscarinic acetylcholine receptor M4 (Homo sapiens) (UniProt P08173).
T7 sequence (whole entry): T4 sequence (P08173 whole entry)
As to the kind of experiment: Agonist potency at muscarinic M4 receptor in guinea pig lung strips. Particulars: Cavia porcellus, target entry is the homologue from another species. It counts as functional. In outline:
as §3

Test [10] addresses T5, Muscarinic acetylcholine receptor M1 (Homo sapiens). Nature of the test: Antagonist affinity at muscarinic M1 receptor in rabbit vas deferens. It counts as functional, tissue-based. As to conditions: Oryctolagus cuniculus, target entry is the homologue from another species. In outline: as §2
Test [11] deals with T7, Muscarinic acetylcholine receptor M4 (Homo sapiens). As to the kind of experiment: Antagonist affinity at muscarinic M4 receptor in guinea pig lung strips. It counts as functional. As to conditions: Cavia porcellus, target entry is the homologue from another species. The method, boiled down:
as §3

The target of test [12] is T6, Muscarinic acetylcholine receptor M2 (Homo sapiens). As to the kind of experiment: Efficacy of agonist at muscarinic M2 receptor in guinea pig atrium as ratio of Ka/ED50. It counts as functional, tissue-based. As to conditions: Cavia porcellus; Cardiac atrium; target entry is the homologue from another species. In outline:
(§4)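 Functional affinity constants (Ka) obtained in the atrium and ileum preparations. Full agonists: Furchgott-Bursztyn method. Partial agonists: Waud method, comparing their concentration-response curves with arecaidine propargyl ester, with equieffective concentrations read graphically. Ka was then related to ED50.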

The target in test [13] is Muscarinic acetylcholine receptor M3 (Cavia porcellus) (UniProt Q8VH26). As to the kind of experiment: Efficacy of agonist at muscarinic M3 receptor in guinea pig ileum as ratio of Ka/ED50. The format is functional, tissue-based. The method, boiled down:
as §4

Test [14] shares this target. As to the kind of experiment: Antagonist affinity at muscarinic M3 receptor in guinea pig ileum. It counts as functional, tissue-based. The method, boiled down:
as §3

Sequence of Muscarinic acetylcholine receptor M3 (P20309 whole entry): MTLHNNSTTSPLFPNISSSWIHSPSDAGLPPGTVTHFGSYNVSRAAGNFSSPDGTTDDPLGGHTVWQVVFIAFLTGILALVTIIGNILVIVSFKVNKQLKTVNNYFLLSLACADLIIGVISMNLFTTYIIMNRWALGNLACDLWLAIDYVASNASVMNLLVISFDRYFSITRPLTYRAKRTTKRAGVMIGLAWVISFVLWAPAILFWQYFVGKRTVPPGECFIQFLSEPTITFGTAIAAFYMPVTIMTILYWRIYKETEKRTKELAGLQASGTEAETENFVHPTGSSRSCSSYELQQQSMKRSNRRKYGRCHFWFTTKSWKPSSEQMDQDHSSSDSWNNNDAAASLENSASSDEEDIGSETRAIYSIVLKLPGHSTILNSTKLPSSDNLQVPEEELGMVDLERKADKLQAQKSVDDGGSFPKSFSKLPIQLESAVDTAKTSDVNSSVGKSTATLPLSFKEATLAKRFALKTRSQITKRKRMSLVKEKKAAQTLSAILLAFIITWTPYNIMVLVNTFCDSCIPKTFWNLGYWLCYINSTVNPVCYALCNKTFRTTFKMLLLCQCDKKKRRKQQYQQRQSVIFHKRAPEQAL
Sequence of Muscarinic acetylcholine receptor M3 (Cavia porcellus) (Q8VH26 1-587): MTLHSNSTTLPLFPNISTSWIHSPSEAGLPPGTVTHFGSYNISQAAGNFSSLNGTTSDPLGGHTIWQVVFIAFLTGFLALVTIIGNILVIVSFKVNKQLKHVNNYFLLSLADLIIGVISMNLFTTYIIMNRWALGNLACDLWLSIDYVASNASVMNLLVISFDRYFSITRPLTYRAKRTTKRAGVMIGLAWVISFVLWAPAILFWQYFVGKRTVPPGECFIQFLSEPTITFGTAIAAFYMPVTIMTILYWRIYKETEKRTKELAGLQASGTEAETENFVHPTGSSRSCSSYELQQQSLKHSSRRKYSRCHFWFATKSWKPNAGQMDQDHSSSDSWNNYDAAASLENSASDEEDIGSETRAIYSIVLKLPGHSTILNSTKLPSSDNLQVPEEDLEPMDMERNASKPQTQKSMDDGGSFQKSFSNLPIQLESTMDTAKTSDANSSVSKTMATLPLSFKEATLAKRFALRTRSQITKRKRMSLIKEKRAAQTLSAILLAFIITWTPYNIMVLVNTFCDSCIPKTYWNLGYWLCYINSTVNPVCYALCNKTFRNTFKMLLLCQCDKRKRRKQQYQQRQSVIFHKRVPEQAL

For the molecule `C#CCOC(=O)C1=CCCN(C)C1` [ARECAIDINE PROPARGYL ESTER], the Ki is 0.933 µM in test [1]; 1.23 µM in test [2]; 0.0871 µM in [3]; 0.851 µM in test [4]; 0.977 µM in test [5]. In addition, the pD2 in test [6] turned out to be 7.14; in test [7], 8.67; in test [8], 7.64; in [9], 5.56. The Activity in test [7] and in [8] was 1 each time.
For `C[C@@H]1O[C@H]([C@H]2CCC[N+]2(C)C)C[S@@+]1[O-]`, the Ki in test [1] is more than 100 µM; in test [2], more than 100 µM; in [3], 9.33 µM; in test [4] it was more than 100 µM; in [5], more than 100 µM. Also, the pKb in test [10] and in test [11] was less than 5 throughout. Further, the -logKa came out at 5.11 in [7] and 4.87 in [8]. Also, the values for the Activity in [7] and in test [8] were 0.58 and 1, respectively. The values for the pD2 in test [7] and in test [8] were 6.11 and 5.58, respectively. In addition, the figures for the Ratio in test [12] and in [13] were 12 and 7, respectively.
Take `C[C@@H]1O[C@H]([C@@H]2CCC[N+]2(C)C)C[S@@+]1[O-]`: the inhibitory constant (Ki) in [1] is 33.9 µM; in test [2] it was 93.3 µM; in test [3], 15.5 µM; in test [4] it was 33.9 µM; in test [5], 46.8 µM. Also, the negative logarithm of the Kb (pKb) in test [10] and in test [11] was less than 5 in each case. Besides, the values for the -logKa in test [7] and in [8] were 4.64 and 4.59, respectively. The Activity turned out to be 0.56 in test [7] and 0.54 in test [8]. Moreover, the pD2 in [7] amounted to 6.37; in test [8], 4.62. Also, the figures for the Ratio in [12] and in test [13] were 58 and 1, respectively.
On to `C[C@@H]1O[C@H]([C@@H]2CCC[N+]2(C)C)C[S@+]1[O-]`, for which the Ki was more than 100 µM in test [1]; more than 100 µM in [2]; 51.3 µM in test [3]; more than 100 µM in [4]; more than 100 µM in [5]. For the same molecule, the pKb in [10], in [14] and in test [11] was less than 5 each time. In [7], the -logKa was 6.13. Besides, the Activity in [7] was determined as 0.41; in test [8], 0. The pD2 in [7] is 7.65. For the same molecule, the Ratio in [12] worked out at 84.
For the molecule `C[N+](C)(C)CC#CCOC(=O)Nc1ccc(Cl)cc1`, the Ki in [1] was 3.8 µM; in test [2], 1.95 µM; in [3] it was 3.24 µM; in [4] it was 2.4 µM; in [5], 9.12 µM. The pD2 in test [6] was 6.33.
Regarding `C[C@H]1O[C@@H](C[N+](C)(C)C)C[S+]1[O-]` (single isomer, unassigned; (-)), the figures for the -logKa in test [7] and in test [8] were 5.22 and 5.38, respectively. Further, the pD2 in test [7] turned out to be 6.66; in [8], 6.95. Further, the Ratio was determined as 28 in test [12] and 37 in test [13].
